# In PMC4539048 (Science translational medicine, 2015):
# Columns and labels:
# [1] = target: dog DHODH (Canis lupus familiaris, UniProt A0A8I3MWX2); experiment: DHODH inhibition, DCIP spectrophotometric assay; format: biochemical; conditions: mean of 3 technical replicates, 95% confidence interval in parentheses
# [2] = tested on: P. falciparum 3D7; experiment: In vitro P. falciparum 3D7 growth inhibition; format: cell-based; conditions: for P. falciparum 3D7 growth inhibition EC50: 0.5% Albumax-II medium, 95% confidence intervals in parenthesis
# Outline: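 SYBR-green growth assay on P. falciparum 3D7 and drug-resistant lines, including chloroquine- and pyrimethamine-resistant parasites, cultured in RPMI-1640 with 0.5% Albumax-II. At least triplicate data per concentration. EC50 from the log(inhibitor) vs response variable-slope (four-parameter) fit by nonlinear least squares, reported with 95% confidence intervals of the fit.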
# [3] = target: rat DHODH (Rattus norvegicus, UniProt Q63707); experiment: DHODH inhibition, DCIP spectrophotometric assay; format: biochemical; conditions: mean of 3 technical replicates, 95% confidence interval in parentheses
# [4] = target: P. falciparum DHODH (PfDHODH) (Plasmodium falciparum, UniProt Q08210); format: biochemical; conditions: for IC50, P. falciparum DHODH: mean of 3 technical replicates, 95% confidence interval in parentheses
# [5] = target: human DHODH (Homo sapiens, UniProt Q02127); experiment: DHODH inhibition, DCIP spectrophotometric assay; format: biochemical; conditions: mean of 3 technical replicates, 95% confidence interval in parentheses
# [6] = target: mouse DHODH (Mus musculus, UniProt O35435); experiment: DHODH inhibition, DCIP spectrophotometric assay; format: biochemical; conditions: mean of 3 technical replicates, 95% confidence interval in parentheses
# [7] = tested on: P. falciparum 3D7; experiment: Blood-stage phenotype and development by microscopy; format: cell-based; conditions: 10xEC50, 48 h
# Outline: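 Giemsa-stained smears were scored by microscopy, at least 200 cells per condition, for stage arrest and morphology. Standard antimalarials served as controls.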
# [8] = tested on: P. falciparum Dd2 and resistant clones; experiment: microbe, parasite or virus in culture; format: cell-based; conditions: isolates derived from Dd2 and K1
# [9] = tested on: Salmonella typhimurium-E. coli; experiment: 5-strain bacterial reverse mutation assay
# [10] = tested on: P. falciparum HB3; experiment: In vitro selection of resistant parasites, HB3; format: cell-based; conditions: HB3 strain
# [11] = tested on: P. falciparum Dd2; format: cell-based
# [12] = tested on: G6PD-deficient human red blood cells; format: in vivo, NOD-SCID mice; conditions: blood type A- G6PD-deficient human red blood cells
# [13] = tested on: P. falciparum NF54 liver-stage parasites; conditions: historical data using the same donor; cited from earlier work
# [14] = target: P. vivax DHODH (PvDHODH) (Plasmodium vivax, UniProt A5K1N1); experiment: DHODH inhibition, DCIP spectrophotometric assay; format: biochemical; conditions: mean of 3 technical replicates, 95% confidence interval in parentheses
# [15] = Metabolite identification and profiling in pooled plasma; format: in vivo; conditions: all species, mass spectrometry peak area ratios, single dose of DSM265
# Outline: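 Pooled plasma from single-dose PK studies in mice, rabbits, monkeys and dogs was profiled by mass spectrometry. Metabolites were identified, and the main oxidative metabolite's structure was confirmed by synthesis. Each metabolite's exposure was estimated as a share of parent AUC from peak area ratios.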
# [16] = target: rabbit DHODH (Oryctolagus cuniculus, UniProt G1SWF3); experiment: DHODH inhibition, DCIP spectrophotometric assay; format: biochemical; conditions: mean of 3 technical replicates
# [17] = tested on: P. falciparum Dd2; conditions: Dd2, same 3xEC50 protocol; cited from earlier work
# P. falciparum DHODH (PfDHODH), sequence (Q08210 24-569): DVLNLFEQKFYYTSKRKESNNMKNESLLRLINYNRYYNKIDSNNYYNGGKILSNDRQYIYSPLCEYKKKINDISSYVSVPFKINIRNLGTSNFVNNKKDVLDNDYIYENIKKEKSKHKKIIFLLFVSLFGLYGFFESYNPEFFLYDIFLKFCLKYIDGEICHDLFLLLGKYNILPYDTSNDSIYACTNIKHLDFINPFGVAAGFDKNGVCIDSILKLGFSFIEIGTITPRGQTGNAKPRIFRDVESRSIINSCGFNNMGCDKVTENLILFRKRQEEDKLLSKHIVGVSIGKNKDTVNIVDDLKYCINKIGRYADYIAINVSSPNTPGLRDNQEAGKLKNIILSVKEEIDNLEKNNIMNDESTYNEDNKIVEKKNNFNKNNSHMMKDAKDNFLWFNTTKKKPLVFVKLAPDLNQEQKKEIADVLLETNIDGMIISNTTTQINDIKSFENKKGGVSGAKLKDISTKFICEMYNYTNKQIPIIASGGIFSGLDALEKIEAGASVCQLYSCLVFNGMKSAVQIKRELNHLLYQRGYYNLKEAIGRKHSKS
# mouse DHODH, sequence (O35435 whole entry): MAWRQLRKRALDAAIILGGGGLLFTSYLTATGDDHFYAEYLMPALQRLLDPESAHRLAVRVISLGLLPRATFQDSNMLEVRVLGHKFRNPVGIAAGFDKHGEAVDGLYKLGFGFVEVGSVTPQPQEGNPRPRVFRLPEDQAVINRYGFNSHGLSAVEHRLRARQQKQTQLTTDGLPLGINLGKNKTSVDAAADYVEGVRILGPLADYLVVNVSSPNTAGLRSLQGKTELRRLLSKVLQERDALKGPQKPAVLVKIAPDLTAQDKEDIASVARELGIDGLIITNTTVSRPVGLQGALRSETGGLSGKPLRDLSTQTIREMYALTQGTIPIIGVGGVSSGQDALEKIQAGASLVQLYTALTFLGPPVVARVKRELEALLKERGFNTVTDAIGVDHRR
# dog DHODH, sequence (A0A8I3MWX2 1-406): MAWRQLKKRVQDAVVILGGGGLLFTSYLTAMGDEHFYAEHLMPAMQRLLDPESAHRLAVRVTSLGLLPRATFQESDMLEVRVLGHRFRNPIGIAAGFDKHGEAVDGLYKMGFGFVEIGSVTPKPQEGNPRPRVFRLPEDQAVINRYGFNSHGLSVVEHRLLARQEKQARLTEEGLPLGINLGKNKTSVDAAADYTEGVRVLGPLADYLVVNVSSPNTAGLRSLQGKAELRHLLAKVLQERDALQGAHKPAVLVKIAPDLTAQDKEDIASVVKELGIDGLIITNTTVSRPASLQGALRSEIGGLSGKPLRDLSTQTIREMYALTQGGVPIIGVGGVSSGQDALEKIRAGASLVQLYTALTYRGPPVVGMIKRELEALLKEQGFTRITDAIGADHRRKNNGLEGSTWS
# rat DHODH, sequence (Q63707 whole entry): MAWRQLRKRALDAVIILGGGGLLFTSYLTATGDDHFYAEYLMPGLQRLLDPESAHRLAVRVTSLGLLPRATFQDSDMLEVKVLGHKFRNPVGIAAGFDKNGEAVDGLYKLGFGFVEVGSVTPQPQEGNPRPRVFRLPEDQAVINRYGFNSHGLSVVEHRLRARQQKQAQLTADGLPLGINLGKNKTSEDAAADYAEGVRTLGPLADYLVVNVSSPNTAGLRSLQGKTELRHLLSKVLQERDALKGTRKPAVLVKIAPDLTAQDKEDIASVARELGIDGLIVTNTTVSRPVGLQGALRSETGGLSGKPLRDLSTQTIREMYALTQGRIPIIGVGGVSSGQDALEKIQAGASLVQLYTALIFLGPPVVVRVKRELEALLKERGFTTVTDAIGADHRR
# human DHODH, sequence (Q02127 whole entry): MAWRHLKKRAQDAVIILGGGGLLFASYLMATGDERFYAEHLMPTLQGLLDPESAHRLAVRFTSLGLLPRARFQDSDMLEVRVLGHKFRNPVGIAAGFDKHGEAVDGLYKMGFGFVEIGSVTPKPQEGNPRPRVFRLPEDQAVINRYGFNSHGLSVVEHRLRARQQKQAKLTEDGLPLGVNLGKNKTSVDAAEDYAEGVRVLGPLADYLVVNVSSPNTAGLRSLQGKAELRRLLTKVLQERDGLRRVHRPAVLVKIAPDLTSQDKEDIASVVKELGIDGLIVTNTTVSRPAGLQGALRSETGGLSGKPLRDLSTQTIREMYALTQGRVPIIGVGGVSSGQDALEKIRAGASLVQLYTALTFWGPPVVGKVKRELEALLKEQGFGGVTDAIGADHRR
# rabbit DHODH, sequence (G1SWF3 1-395): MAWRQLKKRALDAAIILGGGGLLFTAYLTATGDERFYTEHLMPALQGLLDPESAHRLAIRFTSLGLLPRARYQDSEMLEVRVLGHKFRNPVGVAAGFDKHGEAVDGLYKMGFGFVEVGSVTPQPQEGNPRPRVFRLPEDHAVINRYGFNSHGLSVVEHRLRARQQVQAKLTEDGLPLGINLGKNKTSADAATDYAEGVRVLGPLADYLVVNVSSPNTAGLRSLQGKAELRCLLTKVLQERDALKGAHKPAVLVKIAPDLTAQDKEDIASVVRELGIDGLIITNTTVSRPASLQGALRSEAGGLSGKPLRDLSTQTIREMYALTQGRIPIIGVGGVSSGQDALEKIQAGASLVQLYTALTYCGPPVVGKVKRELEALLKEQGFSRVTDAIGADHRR
smiles,measurement,setting,value
"Cc1cc(Nc2ccc(S(F)(F)(F)(F)F)c(F)c2)n2nc(C(C)(F)F)nc2n1 [DSM430, 2-(1,1-difluoroethyl)-N-(3-fluoro-4-(pentafluoro-l^6-sulfanyl)phenyl)-5-methyl-[1,2,4]triazolo[1,5-a]pyrimidin-7-amine]","IC50, Dog DHODH",[1],0.56 (0.48 – 0.65) μg/mL
same,P. falciparum 3D7 growth inhibition EC50,[2],0.0002 (0.00011 – 0.00056) μg/mL
same,"IC50, Rat DHODH",[3],0.082 (0.069 – 0.099) μg/mL
same,"IC50, P. falciparum DHODH",[4],0.010 (0.0079 – 0.014) μg/mL
same,"IC50, Human DHODH",[5],3.7 (2.6 – 4.8) μg/mL
same,"IC50, Mouse DHODH",[6],0.10 (0.082 – 0.12) μg/mL
C[C@@H]1CC[C@H]2[C@@H](C)C(=O)O[C@@H]3O[C@@]4(C)CC[C@@H]1[C@]32OO4 [artemisinin],blood-stage phenotype after treatment,[7],pyknotic
same,sensitivity of DSM265-resistant isolates to the drug,[8],fully sensitive
Nc1ccc(S(F)(F)(F)(F)F)cc1 [SF5-aniline],mutagenic activity (Ames test),[9],non-mutagenic
CCc1nc(N)nc(N)c1-c1ccc(Cl)cc1 [pyrimethamine],blood-stage phenotype after treatment,[7],arrested as mature trophozoites
O=C1C(O)=C([C@H]2CC[C@H](c3ccc(Cl)cc3)CC2)C(=O)c2ccccc21 [atovaquone],outcome of resistance selection,[10],resistant HB3 parasites could be obtained
same,sensitivity of DSM265-resistant isolates to the drug,[8],fully sensitive
same,drug concentration required to suppress emergence of resistant parasites,"[11]; Dd2, inoculum 2×10^7 parasites",33 xEC50
same,EC50 increase of resistant Dd2 parasites over wild-type,[11]; parasites selected with the same drug,10 fold
COc1cc(NC(C)CCCN)c2ncccc2c1 (centres unmarked) [primaquine],hemolytic toxicity,[12],substantial loss in human RBCs
same,EC50 on hepatocyte infection rate (EEF count),[13],0.20 (0.059 – 0.71) μg/mL
same,Liver-stage schizont EC50 (EEF diameter/size),[13],0.15 µg/mL
"CC(F)(F)c1nc2nc(CO)cc(Nc3ccc(S(F)(F)(F)(F)F)cc3)n2n1 [DSM450, (2-(1,1-difluoroethyl)-7-((4-(pentafluoro-l^6-sulfanyl)phenyl)amino)-[1,2,4]triazolo[1,5-a]pyrimidin-5-yl)methanol]","IC50, Dog DHODH",[1],25 (21 – 29) μg/mL
same,"IC50, P. vivax DHODH",[14],0.11 (0.081 – 0.15) μg/mL
same,fold less active than DSM265 against P. falciparum 3D7 parasites,[2],43 fold
same,P. falciparum 3D7 growth inhibition EC50,[2],0.079 (0.042 – 0.15) μg/mL
same,plasma metabolite exposure as share of the parent AUC,[15],4–27%
same,"IC50, Rat DHODH",[3],1.6 (1.2 – 2.0) μg/mL
same,fold less potent than DSM265 as a PfDHODH inhibitor,[4],3 fold
same,"IC50, P. falciparum DHODH",[4],0.032 (0.026 – 0.040) μg/mL
same,"IC50, Human DHODH",[5],>43 µg/mL
same,"IC50, Mouse DHODH",[6],4.5 (3.1 – 6.9) μg/mL
same,"IC50, Rabbit DHODH",[16],>43 µg/mL
CCN(CC)CCCC(C)Nc1ccnc2cc(Cl)ccc12 (centres unmarked) [chloroquine],minimum inoculum for resistance (MIR),[17],10^8
